Laboratory results taken from ChEMBL document CHEMBL1144610, “High-affinity carbamate analogues of morphinan at opioid receptors” (Bioorg Med Chem Lett, 2007).
Activity calls are given as the source filed them. The rule behind the calls is not given here.

Key:
Mu-type opioid receptor [1] = target: T1, Mu-type opioid receptor (Homo sapiens, UniProt P35372); experiment: Agonist activity at human mu opioid receptor expressed in CHO cells assessed as maximal stimulation of [35S]GTP-gamma-S binding; type: functional, cell-based
[2] = target: T2, Kappa-type opioid receptor (Homo sapiens, UniProt P41145); experiment: Agonist activity at huma kappa opioid receptor expressed in CHO cells assessed as […] of [35S]GTP-gamma-S binding; type: functional, cell-based
[3] = target: T2, Kappa-type opioid receptor; experiment: Displacement of [3H]U-69593 from human kappa opioid receptors expressed in CHO cell membrane
[4] = target: Delta-type opioid receptor (Homo sapiens, UniProt P41143); experiment: Displacement of [3H]naltrindole from human delta opioid receptors expressed in CHO cell membrane
Mu-type opioid receptor [5] = target: T1, Mu-type opioid receptor; experiment: Displacement of [3H]DAMGO from human mu opioid receptors expressed in CHO cell membrane
Mu-type opioid receptor [6] = target: T1, Mu-type opioid receptor; experiment: Antagonist activity at human mu opioid receptor expressed in CHO cells assessed as DAMGO-stimulated [35S]GTP-gamma-S binding; type: functional, cell-based
[7] = target: T2, Kappa-type opioid receptor; experiment: Agonist activity at human opioid kappa receptor expressed in CHO cells assessed as maximal stimulation of [35S]GTP-gamma-S binding relative to control; type: functional, cell-based
How it was run: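 CHO cell membranes stably expressing only the human κ opioid receptor were incubated with varying concentrations of each compound. Stimulation of [35S]GTPγS binding was measured, and maximal stimulation was taken as Emax.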

[8] = target: Opioid receptors; mu & kappa (Homo sapiens) (UniProt P41145+P35372); experiment: Selectivity for kappa opioid receptor over mu opioid receptor expressed in CHO cells; type: cell-based
[9] = target: Opioid receptors; delta & kappa (Homo sapiens) (UniProt P41145+P41143); experiment: Selectivity for kappa opioid receptor over delta opioid receptor; type: protein assay
[10] = Displacement of [3H]naltrindole from human delta opioid receptors expressed in CHO cell membrane

T2 sequence (P41145 whole entry): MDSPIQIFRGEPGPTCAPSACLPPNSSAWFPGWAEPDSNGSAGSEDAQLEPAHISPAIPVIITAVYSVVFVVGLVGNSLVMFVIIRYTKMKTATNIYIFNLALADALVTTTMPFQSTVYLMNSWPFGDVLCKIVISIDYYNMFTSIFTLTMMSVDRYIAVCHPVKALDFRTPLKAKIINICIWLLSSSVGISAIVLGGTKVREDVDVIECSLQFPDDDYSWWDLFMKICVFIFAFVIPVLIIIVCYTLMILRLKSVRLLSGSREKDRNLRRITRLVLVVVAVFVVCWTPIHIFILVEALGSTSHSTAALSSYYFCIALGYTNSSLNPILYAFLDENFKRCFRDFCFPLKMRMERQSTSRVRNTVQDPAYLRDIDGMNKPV
T1 sequence (P35372 whole entry): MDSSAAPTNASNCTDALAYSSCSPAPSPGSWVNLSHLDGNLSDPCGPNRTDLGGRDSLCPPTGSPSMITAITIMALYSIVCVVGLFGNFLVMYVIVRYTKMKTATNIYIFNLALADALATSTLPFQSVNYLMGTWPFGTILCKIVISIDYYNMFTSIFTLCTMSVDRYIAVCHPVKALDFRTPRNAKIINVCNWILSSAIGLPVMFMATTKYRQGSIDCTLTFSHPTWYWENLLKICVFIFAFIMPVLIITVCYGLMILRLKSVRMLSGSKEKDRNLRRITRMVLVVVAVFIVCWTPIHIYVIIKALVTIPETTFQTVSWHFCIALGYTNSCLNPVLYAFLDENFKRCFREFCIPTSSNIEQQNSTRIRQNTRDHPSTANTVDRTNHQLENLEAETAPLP
Sequence of Opioid receptors; mu & kappa (Homo sapiens) (P35372 whole entry, looked up): as the sequence (P35372 whole entry) above
Sequence of Opioid receptors; mu & kappa (Homo sapiens) (P41145 whole entry, looked up): as the sequence (P41145 whole entry) above
Sequence of Opioid receptors; delta & kappa (Homo sapiens) (P41143 whole entry, looked up): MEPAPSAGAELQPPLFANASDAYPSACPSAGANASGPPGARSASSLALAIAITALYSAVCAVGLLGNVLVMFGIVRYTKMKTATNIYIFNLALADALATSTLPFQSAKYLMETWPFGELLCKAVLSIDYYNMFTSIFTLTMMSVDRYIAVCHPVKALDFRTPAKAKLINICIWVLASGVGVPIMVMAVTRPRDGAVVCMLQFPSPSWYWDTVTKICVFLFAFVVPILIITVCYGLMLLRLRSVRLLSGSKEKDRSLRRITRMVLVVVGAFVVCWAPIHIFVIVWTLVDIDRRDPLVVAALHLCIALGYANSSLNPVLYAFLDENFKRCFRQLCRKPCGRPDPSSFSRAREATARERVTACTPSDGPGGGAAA
Sequence of Opioid receptors; delta & kappa (Homo sapiens) (P41145 whole entry, looked up): as the sequence (P41145 whole entry) above
Sequence of Delta-type opioid receptor (P41143 whole entry): as the sequence (P41143 whole entry, looked up) above

SMILES | EC50 (Mu-type opioid receptor [1]) | Emax (Mu-type opioid receptor [1]) | EC50 [2] | Ki [3] | Ki [4] | Ki (Mu-type opioid receptor [5]) | Activity (Mu-type opioid receptor [6]) | Imax (Mu-type opioid receptor [6]) | Emax [7] | Ratio Ki [8] | Ratio Ki [9] | IC50 (Mu-type opioid receptor [6]) | Ki [10]
CCNC(=O)Oc1ccc2c(c1)C13CCCCC1C(C2)N(CC1CCC1)CC3 (stereo not given) | 39 nM | 32% | 23 nM | 4.3 nM | 27 nM | 3.7 nM | inactive | 33% | 61% | 0.9 | 6 | – | –
CNC(=O)Oc1ccc2c(c1)C13CCCCC1C(C2)N(C)CC3 (stereo not given) | 50 nM | 71% | 29 nM | 3.3 nM | 53 nM | 1.4 nM | – | – | 96% | 0.4 | 16 | – | –
CNC(=O)Oc1ccc2c(c1)C13CCCCC1C(C2)N(CC1CCC1)CC3 (single isomer, unassigned; (-)) | 11 nM | 60% | 9.6 nM | 0.81 nM | 30 nM | 1.2 nM | – | – | 88% | 1.5 | 37 | – | –
CCNC(=O)Oc1ccc2c(c1)C13CCCCC1C(C2)N(C)CC3 (stereo not given) | – | – | – | 36 nM | 78 nM | 4.8 nM | – | – | – | 0.1 | 2 | – | –
CNC(=O)Oc1ccc2c(c1)C13CCCCC1C(C2)N(CC1CC1)CC3 (single isomer, unassigned; (-)) | 14 nM | 44% | 16 nM | 3.4 nM | 42 nM | 5.3 nM | – | – | 78% | 1.6 | 12 | – | –
O=C(NCc1ccccc1)Oc1ccc2c(c1)C13CCCCC1C(C2)N(CC1CC1)CC3 (single isomer, unassigned; (-)) | 2.2 nM | 39% | 1.1 nM | 0.14 nM | 2.7 nM | 0.3 nM | – | 71% | 130% | 2 | 20 | 16 nM | –
CCNC(=O)Oc1ccc2c(c1)C13CCCCC1C(C2)N(CC1CC1)CC3 (single isomer, unassigned; (-)) | 2.4 nM | 40% | 1.2 nM | 0.14 nM | 2.8 nM | 0.29 nM | – | 68% | 140% | 2 | 20 | 10 nM | –
O=C(Nc1ccccc1)Oc1ccc2c(c1)C13CCCCC1C(C2)N(CC1CC1)CC3 (stereo not given) | 0.44 nM | 39% | 0.38 nM | 0.046 nM | 1.6 nM | 0.11 nM | – | 70% | 120% | 2.4 | 35 | 6.4 nM | –
Oc1ccc2c(c1)[C@@]13CCCC[C@H]1[C@@H](C2)N(CC1CCC1)CC3 [BUTORPHAN] | – | – | – | – | – | – | – | – | – | – | – | – | 5.9 nM
Oc1ccc2c(c1)[C@@]13CCCC[C@H]1[C@@H](C2)N(CC1CC1)CC3 [CYCLORPHAN] | – | – | – | – | – | – | – | – | – | – | – | – | 1.9 nM
O=C(Nc1ccccc1)Oc1ccc2c(c1)C13CCCCC1C(C2)N(CC1CCC1)CC3 (single isomer, unassigned; (-)) | 1.3 nM | 80% | 2.2 nM | 0.051 nM | 3.9 nM | 0.12 nM | – | 37% | 74% | 2 | 76 | 22 nM | –
O=C(NCc1ccccc1)Oc1ccc2c(c1)C13CCCCC1C(C2)N(CC1CCC1)CC3 (single isomer, unassigned; (-)) | 7.1 nM | 54% | 4.7 nM | 0.3 nM | 15 nM | 0.7 nM | – | 50% | 110% | 0.4 | 50 | 260 nM | –
